Sampled rows, rich in hits. Any-hit rate of the full collection: about 1.4%.
FXIa inh 1536 = inhibitors of human coagulation factor XIa. inhibition, % at 5 µM. purified FXIa, Boc-Glu-Ala-Arg-AMC fluorogenic substrate. 220,000 compounds, 0.14% hits;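 active = inhibition of at least 40%; inactive = inhibition below 40%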;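 also: fluorescence of freed AMC excited at 355 nm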
FXIIa inh = inhibitors of human coagulation factor XIIa. 220,000 compounds, 0.3% hits. inhibition, % at 5 µM. purified FXIIa, Boc-QGR-AMC fluorogenic substrate, 2 h. AID 800; in the data active = inhibition above about 40%
Calpain2 inh = blocks pig calpain II enzyme activity | purified calpain II, fluorogenic peptide substrate, 30 min | inhibition, % at 16 µM | 220,000 compounds, 0.37% hits | AID 1236;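 active = inhibition above about 50%, limit read from the data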
KLK5 inh = blocks human kallikrein 5 protease activity; Q9Y337; recombinant hK5, fluorogenic AMC substrate cleavage; inhibition, % at 5 µM; 210,000 compounds, 0.59% hits; AID 873;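 active = inhibition of 40% or more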
Thrombin inh = thrombin (human) inhibition; inhibition, % at 5 µM; P00734; 220,000 compounds, 0.26% hits; alpha-thrombin, Boc-VPR-AMC fluorogenic substrate cleavage;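 active = inhibition at or above 40%; inactive = inhibition below 40%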
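System: Human alpha-thrombin protein | Medium: pH 7.5 Tris (50 mM) with NaCl 150 mM, Tween 20 0.05% | Times: Enzyme reaction carried out at room temperature | Detection: AMC fluorescence, 355/460 nm | Evaluation: Percent inhibition scaled between no-compound controls and no-enzyme blanks | Benchmarks: Enzyme without compound as high, wells lacking enzyme as low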
Furin inhibitor = inhibitors of human furin; P09958; purified furin, fluorogenic substrate cleavage; inhibition, % at 20 µM or 30 µM; 220,000 compounds, 0.061% hits; AID 463115; in the data active = inhibition above about 25%
Of the large screens only hits and unclear results are named; the others gave an inactive call.

CCOC(=O)C1(C)C=C(Nc2cccc(OC)c2)C(=O)N1c1ccccc1 (stereo unspecified)	KLK5 inh 44
CS(=O)(=O)NCCCNc1ccc(Cl)cc1[N+](=O)[O-]	none
CC(Sc1nc(O)c(-c2ccccc2)c(=O)[nH]1)C(=O)Nc1ccc(Cl)cc1 (stereo unspecified)	none
NC1=NC(=O)/C(=C\C=C\c2ccccc2)S1	KLK5 inh 55
Cc1cccc(NC(=S)NC(=O)/C=C/c2ccccc2)n1	Thrombin inh 50.3
CC(C)Nc1nnc(SCC(=O)NCc2ccc3c(c2)OCO3)s1	none
Cc1ccc(C)c(NC(=O)CN(C)C(=O)c2cccc(S(=O)(=O)N(C)C)c2)c1	none
COC(=O)CNC(=O)C(Cc1c[nH]c2ccccc12)NC(=O)OC(C)(C)C (stereo unspecified)	KLK5 inh 44
COc1cc(C(=O)Nc2ccc(S(=O)(=O)Nc3cc(C)on3)cc2)cc(OC)c1OC	KLK5 inh 47
COc1ccc(S(=O)(=O)NC(CCSC)C(=O)NC2CCCCC2)cc1 (stereo unspecified)	KLK5 inh 41.3
COc1cccc(-c2csc(N3CCN(C(=S)Nc4ccc(Cl)cc4)CC3)n2)c1	none
c1cc(CNC2=NCCCCC2)ccn1	KLK5 inh 65
Cc1ccccc1-n1cc(-c2ccc(Br)cc2)nc1SCC(N)=O	KLK5 inh 46
CCCNS(=O)(=O)c1ccc2c(c1)n(C)c(=O)n2C	none
CCOC(=O)N1CCN(c2c(NCc3ccccn3)c(=O)c2=O)CC1	KLK5 inh 40.3
COc1ccc(N(C(=O)c2ccco2)S(=O)(=O)c2cc(Cl)c(Cl)cc2Cl)cc1	Calpain2 inh 54
Cc1cccc(NC(=O)c2ccc(C3SCC(=O)N3CCc3ccccc3)cc2)c1C (stereo unspecified)	none
Cc1ccsc1C(=O)NCCC(c1ccccc1)c1ccccc1	FXIIa inh 48
COC(=O)CNC(=O)C(Cc1c[nH]c2ccccc12)NC(=O)Oc1ccccc1 (stereo unspecified)	none
O=C(Nc1ccc(Cl)cc1)Nc1ccccc1C(=O)NCc1ccco1	FXIa inh 1536 104, KLK5 inh 51
CC1CCCCN1CC(=O)NC(c1ccccc1)c1ccccc1 (stereo unspecified)	none
Cc1ccc(CN(CC(=O)NC2CCCC2)C(=O)CSc2nnc(COc3ccccc3)o2)cc1	Furin inhibitor 25
CCCN(CCC)C(=S)NC(=O)c1ccc(-c2ccccc2)cc1	Calpain2 inh 50
Cc1cc(-c2nnc3sc(-c4ccc(Cl)cc4Cl)nn23)n[nH]1	none
CCOC(=O)C1=C(CNCCc2ccc(Cl)cc2)NC(=O)NC1c1cccc([N+](=O)[O-])c1 (stereo unspecified)	none
CN(Cc1cc2ccccc2[nH]c1=O)S(C)(=O)=O	KLK5 inh 47
O=C(O)CCCCCCCCCCP(=O)(c1ccccc1)c1ccccc1	none
COc1cc(N2CCCC2)c(OC)cc1/C=C(/C#N)c1ccc(F)cc1	none
S=c1[nH]nc(-c2cc(-c3ccsc3)n[nH]2)n1-c1cccc2ccccc12	none
CCc1ccc(NC2CC(=O)N(c3ccc(OC)cc3OC)C2=O)cc1 (stereo unspecified)	Thrombin inh 42.7
COc1cc(N2CCCC2)c(OC)cc1/C=C(/C#N)c1ccc(Br)cc1	KLK5 inh 50
O=C(c1cccc(Cl)c1)N1CCN(Cc2ccncc2)CC1	none
Nc1nc2ccccc2n1C(=O)c1ccccc1	none
COc1cccc(NC(C(=O)Nc2cccc(C(C)=O)c2)c2ccccc2)c1 (stereo unspecified)	FXIIa inh 54
NC(=O)NC(=O)COC(=O)[C@H](Cc1ccccc1)NC(=O)c1cccs1	none
O=C(CSc1nnc(COc2ccccc2)n1Cc1ccco1)c1ccc(F)cc1	FXIIa inh 62
COc1ccc(S(=O)(=O)N2CCCCC2)cc1NC(=O)CN(C)C1CCCCC1	FXIIa inh 49.4, Calpain2 inh 53.0 (no result: Thrombin inh)
O=C(NCc1ccc2c(c1)OCO2)c1c[nH]c2ccc(S(=O)(=O)N3CCOCC3)cc2c1=O	Thrombin inh 55
O=C(Nc1ccccc1Cl)c1ccccc1Cl	none
Cc1ccccc1NC(=S)NCCC(c1ccccc1)c1ccccc1	Calpain2 inh 78
CC(C(=O)Oc1ccc2c(c1)OCO2)N1C(=O)c2ccccc2C1=O (stereo unspecified)	FXIIa inh 57
CCC(CO)[n+]1c(C)cc(/C=C2\Sc3ccccc3N2Cc2ccccc2)cc1C (stereo unspecified)	Furin inhibitor 29
CNC(=S)N/N=C(\C)c1ccc(C(C)(C)C)cc1	KLK5 inh 49

Assay outcomes deposited in PubChem by several laboratories.
